Results as given in ChEMBL document CHEMBL2311355, “A class of 5-nitro-2-furancarboxylamides with potent trypanocidal activity against Trypanosoma brucei in vitro” (J Med Chem, 2013).
pEC50: −log10 of the molar value.

What was measured:
[1] = system: Trypanosoma brucei brucei; test: Trypanocidal activity against bloodstream form of Trypanosoma brucei brucei 427 after 72 hrs by Alamar blue assay; format: functional, organism-based; details: Trypanosoma brucei, 427, 72 h
Outline: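 Bloodstream-form T. b. brucei strain 427 grown at 37°C in HMI9 with 10% fetal calf serum and 2.5 µg ml-1 G418, exposed to serially diluted compounds for 72 h. Viability read by Alamar Blue. Four replicates; EC50 ± standard deviation and slope factor from curve fitting.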

[2] = Selectivity index, ratio of EC50 for human HeLa cells to EC50 for bloodstream form of Trypanosoma brucei brucei 427; format: toxicity, cell-based; details: read-out: Ratio EC50
HeLa = test: Cytotoxicity against human HeLa cells after 65 hrs by Alamar blue assay; format: cell-based
[3] = system: Trypanosoma brucei rhodesiense; test: Trypanocidal activity against Trypanosoma brucei rhodesiense Z310 after 72 hrs by Alamar blue assay; format: functional, organism-based; details: Z310, 72 h
Outline: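 T. b. rhodesiense strain Z310 cultured at 37°C in HMI9 with 10% fetal calf serum, without G418, and exposed to compounds for 72 h. Alamar Blue viability read-out. Four replicates; EC50 ± standard deviation from curve fitting.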

[4] = system: Trypanosoma brucei brucei; test: Ratio of nifurtimox EC50 to compound EC50 for bloodstream form of wild type Trypanosoma brucei brucei 427; format: functional
[5] = Selectivity ratio of EC50 for bloodstream form of N-(4-(allyloxy)-3-(trifluoromethyl)phenyl)-5-nitrofuran-2-carboxamide-resistant Trypanosoma brucei to EC50 for bloodstream form of wild type Trypanosoma brucei brucei 427; format: functional
Trypanosoma brucei [6] = test: Trypanocidal activity against bloodstream form of N-(4-(allyloxy)-3-(trifluoromethyl)phenyl)-5-nitrofuran-2-carboxamide-resistant Trypanosoma brucei after 72 hrs by Alamar blue assay; format: functional, organism-based
Trypanosoma brucei [7] = test: Trypanocidal activity against bloodstream form of nifurtimox-resistant Trypanosoma brucei after 72 hrs by Alamar blue assay; format: functional, organism-based
[8] = Selectivity ratio of EC50 for bloodstream form of nifurtimox-resistant Trypanosoma brucei to EC50 for bloodstream form of wild type Trypanosoma brucei brucei 427; format: functional
Trypanosoma brucei [9] = test: Antitrypanosomal activity against trypomastigote form of Trypanosoma brucei; format: functional, organism-based
Outline: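 Bloodstream-form T. b. brucei strain 427 grown at 37°C in HMI9 with 10% fetal calf serum and 2.5 μg ml-1 G418; viability read by Alamar Blue after 72 h compound exposure. Four replicates, EC50 ± standard deviation and slope factor from curve fitting.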

Structure (SMILES)	pEC50 [1]	selectivity ratio [2]	pEC50 (HeLa)	also measured
COc1ccc(NC(=O)c2ccc([N+](=O)[O-])o2)cc1	7.12	> 261	< 4.70	–
O=C(Nc1cccs1)c1ccc([N+](=O)[O-])o1	7.20	> 322	< 4.70	–
COc1ccc(NC(=O)c2ccc([N+](=O)[O-])o2)cc1C(F)(F)F	8.11	> 2560	< 4.70	–
CCc1cc(C(=O)NCCO)c(NC(=O)c2ccc([N+](=O)[O-])o2)s1	7.10	> 253	< 4.70	–
COc1cccc(NC(=O)c2ccc([N+](=O)[O-])o2)c1	7.23	> 345	< 4.70	–
O=C(NCc1cccc(C(F)(F)F)c1)c1ccc([N+](=O)[O-])o1	7.76	> 1150	< 4.70	–
CCCCOC(=O)c1cc(CC)sc1NC(=O)c1ccc([N+](=O)[O-])o1	7.49	> 625	< 4.70	–
C=CCOc1ccc(NC(=O)c2ccc([N+](=O)[O-])o2)cc1	8.11	> 258	< 4.70	–
C=CCOc1ccc(N(CC=C)C(=O)c2ccc([N+](=O)[O-])o2)cc1C(F)(F)F	5.66	> 9	< 4.70	–
O=C(Nc1ccccc1)c1ccc([N+](=O)[O-])o1	7.55	> 710	< 4.70	–
Nc1nc(N)nc(Nc2ccc([As]3SCC(CO)S3)cc2)n1 (stereo not given) [MELARSOPROL]	–	–	–	pEC50 [3]: 8.11
CCc1cc(C(N)=O)c(N)s1	4.49	–	< 4.70	–
CCOC(=O)c1cc(CC)sc1NC(=O)c1ccco1	< 4.70	–	< 4.70	–
CCc1cc(C(=O)O)c(NC(=O)c2ccc([N+](=O)[O-])o2)s1	6.02	–	< 4.70	–
COc1ccc(NC(=O)c2ccc([N+](=O)[O-])o2)cc1C	7.42	> 525	< 4.70	–
CCOC(=O)c1cc(CC)sc1NC(=O)c1ccc([N+](=O)[O-])o1	7.50	> 640	< 4.70	Ratio EC50 [4]: 100; pEC50 [3]: 7.35
CCc1cc(C(N)=O)c(NC(=O)c2ccc([N+](=O)[O-])cc2)s1	< 4.70	–	< 4.70	–
Cc1csc(N)c1C(N)=O	4.19	–	< 4.70	–
O=C(Nc1cccc(C(F)(F)F)c1)c1ccc([N+](=O)[O-])o1	8.33	> 4450	< 4.70	pEC50 [3]: 8.03
CCCCc1cc(C(=O)OCC)c(NC(=O)c2ccc([N+](=O)[O-])o2)s1	6.90	> 160	< 4.70	–
CCc1cc(C(=O)OC)c(NC(=O)c2ccc([N+](=O)[O-])o2)s1	7.68	> 950	< 4.70	–
O=C(NCc1ccccc1)c1ccc([N+](=O)[O-])o1	7.56	> 732	< 4.70	–
O=C(Nc1ccccc1)c1ccco1	< 4.70	–	< 4.70	–
O=[N+]([O-])c1ccc(CNc2ccccc2)o1	3.95	–	< 4.70	–

Structure (SMILES)	pEC50 [1]	selectivity ratio [2]	pEC50 (HeLa)	also measured
O=C(NC1CCCCC1)c1ccc([N+](=O)[O-])o1	6.64	> 86	< 4.70	–
CC1CS(=O)(=O)CCN1/N=C/c1ccc([N+](=O)[O-])o1 (stereo not given) [NIFURTIMOX]	–	38	4.04	Ratio EC50 [5]: 3; pEC50 [3]: 5.77; pEC50 (Trypanosoma brucei [6]): 5.14
CCc1cc(C(N)=O)c(NCc2ccc([N+](=O)[O-])o2)s1	5.28	> 4	< 4.70	–
O=C(Nc1ccc(O)c(C(F)(F)F)c1)c1ccc([N+](=O)[O-])o1	5.66	> 9	< 4.70	–
O=C(Nc1ccc(Cl)cc1)c1ccc([N+](=O)[O-])o1	6.39	> 48	< 4.70	–
CCc1cc(C(N)=O)c(NC(=O)c2ccccc2[N+](=O)[O-])s1	4.58	–	< 4.70	–
CCOC(=O)c1ccsc1NC(=O)c1ccc([N+](=O)[O-])o1	7.14	> 278	< 4.70	–
O=C(Nc1ccc(C(F)(F)F)cc1)c1ccc([N+](=O)[O-])o1	6.90	> 158	< 4.70	pEC50 [3]: 6.80
O=C(Nc1cccc(Br)c1)c1ccc([N+](=O)[O-])o1	6.98	> 192	< 4.70	–
COC(=O)c1ccc(NC(=O)c2ccc([N+](=O)[O-])o2)cc1	6.17	> 29	< 4.70	–
CCc1cc(C(N)=O)c(NC(=O)c2n[nH]cc2[N+](=O)[O-])s1	< 3.52	–	< 4.70	–
O=C(Nc1cc(C(F)(F)F)cc(C(F)(F)F)c1)c1ccc([N+](=O)[O-])o1	6.89	> 78	< 5.00	–
COc1cc(NC(=O)c2ccc([N+](=O)[O-])o2)cc(C(F)(F)F)c1	7.58	> 752	< 4.70	–
COC(=O)c1ccc([N+](=O)[O-])o1	4.17	–	< 4.70	–
C=CCOc1ccc(NC(=O)c2ccc([N+](=O)[O-])o2)cc1C(F)(F)F	8.62	> 8330	< 4.70	Ratio EC50 [4]: 1000; Ratio EC50 [5]: 14; pEC50 [3]: 8.54; pEC50 (Trypanosoma brucei [7]): 8.11; pEC50 (Trypanosoma brucei [6]): 7.53; Ratio EC50 [8]: 3
O=C(Nc1ccc(O)cc1)c1ccc([N+](=O)[O-])o1	6.40	> 50	< 4.70	–
O=C(NCc1ccccn1)c1ccc([N+](=O)[O-])o1	6.54	> 68	< 4.70	–
N=C(N)c1ccc(OCCCCCOc2ccc(C(=N)N)cc2)cc1 [PENTAMIDINE]	–	–	–	pEC50 (Trypanosoma brucei [6]): 8.96; Ratio EC50 [8]: 2
CCNC(=O)c1cc(CC)sc1NC(=O)c1ccc([N+](=O)[O-])o1	6.83	> 136	< 4.70	pEC50 [3]: 6.70
CCc1cc(C(N)=O)c(NC(=O)c2cccc([N+](=O)[O-])c2)s1	5.59	> 8	< 4.70	–
CCCCNC(=O)c1cc(CC)sc1NC(=O)c1ccc([N+](=O)[O-])o1	6.47	> 60	< 4.70	–
CCc1cc(C(N)=O)c(NC(=O)c2ccc([N+](=O)[O-])o2)s1	7.76	> 1160	< 4.70	pEC50 [3]: 7.64
O=C(NNC(=O)c1ccc([N+](=O)[O-])o1)c1ccc2ccccc2c1	–	–	–	pEC50 (Trypanosoma brucei [9]): 6.89
